Assays:
HeLa = assay: Cytotoxicity against human HeLa cells assessed as reduction in cell viability incubated for 96 hrs by MTT assay; format: functional, cell-based
In short: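 HeLa monolayers kept in DMEM with 10% v/v FBS and 2 mM L-glutamine at 37 °C under humidified 5% CO2. Cells were seeded at 5000–20 000 per well and preincubated 24 h. Compound was added in triplicate, with doxorubicin as positive control. After 96 h continuous exposure, viability was read by MTT absorbance at 570 nm. IC50 came from dose–response analysis.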

MIA PaCa-2 = assay: Cytotoxicity against human MIAPaCa2 cells assessed as reduction in cell viability incubated for 96 hrs by MTT assay; format: functional, cell-based; conditions: MIA PaCa-2, 96 h
In short: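 Pancreatic adenocarcinoma MIA PaCa2 cells were cultured in DMEM plus 2 mM L-glutamine and 10% FBS at 37 °C, 5% CO2. Cells were seeded at 5000–20 000 per well and rested 24 h, then dosed in triplicate for 96 h continuous exposure, with doxorubicin as positive control. Read-out was MTT absorbance at 570 nm; IC50 was derived by dose–response analysis.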

NCI-H1975 = assay: Cytotoxicity against human NCI-H1975 cells assessed as reduction in cell viability incubated for 96 hrs by MTT assay; format: functional, cell-based; conditions: NCI-H1975, 96 h
In short: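 NSCLC NCI H1975 cells were maintained in RPMI 1640 with 10% v/v FBS and 1% penicillin–streptomycin at 37 °C, humidified 5% CO2. Cells were seeded at 5000–20 000 per well, given 24 h, then dosed in triplicate for 96 h with doxorubicin as positive control. Viability was measured by MTT at 570 nm, and IC50 was obtained from dose–response curves.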

WI-38 = assay: Cytotoxicity against human WI38 cells assessed as reduction in cell viability incubated for 96 hrs by MTT assay; format: cell-based; conditions: WI-38, 96 h
In short: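 WI 38 cells were grown in DMEM with 2 mM L-glutamine, 1× nonessential amino acids, 1% penicillin–streptomycin and 15% FBS at 37 °C, 5% CO2. Cells were plated at 5000–20 000 per well, then 24 h later dosed in triplicate and exposed continuously for 96 h. Read-out was MTT absorbance at 570 nm, with IC50 from dose–response analysis.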

MDA-MB-231 = assay: Cytotoxicity against human MDA-MB-231 cells assessed as reduction in cell viability incubated for 96 hrs by MTT assay; format: functional, cell-based; conditions: MDA-MB-231, 96 h
In short: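 Triple-negative breast line MDA MB231 was grown as monolayer at 37 °C under humidified 5% CO2 and plated at 5000–20 000 cells/well depending on line. After 24 h, compound was added in triplicate, with doxorubicin as positive control. Cells were exposed continuously for 96 h, then MTT colorimetry read at 570 nm. IC50 came from dose–response fitting.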

Structure (SMILES)	IC50 (HeLa) [µM]	IC50 (MIA PaCa-2) [µM]	IC50 (NCI-H1975) [µM]	IC50 (WI-38) [µM]	IC50 (MDA-MB-231) [µM]
COc1cccc2c1C(=O)c1c(O)c3c(c(O)c1C2=O)C[C@@](O)(C(=O)CO)C[C@@H]3O[C@H]1C[C@H](N)[C@H](O)[C@H](C)O1 [DOXORUBICIN]	0.05	0.04	0.03	0.35	0.07
COc1c(O)cc(O)c2c1C(=O)c1cc(C)ncc1C2=O	0.71	0.64	0.34	6.42	0.73
COc1cc(O)cc2c1C(=O)c1cnc(C)cc1C2=O	0.96	0.98	0.61	5.84	1.51
COc1cc(O)c2c(c1)C(=O)C1=C(COC(C)(O)C1)C2=O (stereo not given)	10.3	20.5	27.7	54.3	30.7
